Active and inactive are the calls of the source. The rule behind the calls is not given here.
Columns and labels:
[1] = molecular target: T1, ATP-dependent RNA helicase DDX3X (Homo sapiens, UniProt O00571); test: Inhibition of recombinant full length human His-tagged DDX3X expressed in Escherichia coli using dsRNA as substrate measured after 40 mins in presence of ATP by FRET assay
Target sequence in this assay (O00571 whole entry): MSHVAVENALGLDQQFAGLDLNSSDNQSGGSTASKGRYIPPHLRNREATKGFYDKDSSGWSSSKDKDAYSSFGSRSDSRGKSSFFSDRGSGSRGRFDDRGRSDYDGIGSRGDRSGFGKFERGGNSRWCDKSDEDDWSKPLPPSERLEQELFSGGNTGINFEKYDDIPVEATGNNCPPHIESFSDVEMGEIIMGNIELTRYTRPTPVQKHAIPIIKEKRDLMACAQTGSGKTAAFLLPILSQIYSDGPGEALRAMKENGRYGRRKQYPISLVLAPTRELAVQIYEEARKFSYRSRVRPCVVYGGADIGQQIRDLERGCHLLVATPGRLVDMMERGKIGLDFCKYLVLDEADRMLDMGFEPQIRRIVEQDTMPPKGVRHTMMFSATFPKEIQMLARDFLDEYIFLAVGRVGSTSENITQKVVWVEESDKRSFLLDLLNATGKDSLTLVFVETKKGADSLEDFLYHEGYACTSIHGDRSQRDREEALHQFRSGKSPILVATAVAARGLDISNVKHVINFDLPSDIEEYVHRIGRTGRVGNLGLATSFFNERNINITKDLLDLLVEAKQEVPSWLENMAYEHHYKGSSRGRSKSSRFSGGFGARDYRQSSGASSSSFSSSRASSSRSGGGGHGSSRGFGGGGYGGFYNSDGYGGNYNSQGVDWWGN

dengue virus type 2 [2] = test: Antiviral activity against Dengue virus serotype 2 New Guinea C infected at 50 TCID50 in human HuH7 cells assessed as inhibition of viral replication and 72 hrs later re-infected pre-seeded HuH7 cells with viral supernatant collected from previous infected and measured after 72 hrs by immunodetection assay; format: functional, organism-based; conditions: Huh-7, 72 h
How it was run: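 Huh-7 cells infected with 50 TCID50 DENV-2 in presence of serial compound dilutions; after 72 h supernatants used to infect preseeded Huh-7 cells for a second infection cycle; replication read after further 72 h by immunoenzymatic assay with monoclonal antibody to conserved viral E antigen region. IC50 from at least two experiments, mean ± SD.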

[3] = Cytotoxicity against human HuH7 cells assessed as reduction in cell viability by measuring ATP level measured after 72 hrs by CellTiter-Glo luminescent assay; format: cell-based, Huh-7
How it was run: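 Huh-7 cells; viable cell number determined from cellular ATP content by CellTiter-Glo 2.0 luminescence; CC50 derived.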

in vitro = conditions: human
[4] = molecular target: T1, ATP-dependent RNA helicase DDX3X; test: Induction of DDX3X recruitment in human HuH7 cells infected with 100 TCID50 of Dengue virus serotype 2 New Guinea C assessed as colocalization of DDX3X in perinuclear region at 20 uM measured at 6 to 24 hrs post-infection by Alexa fluor 488 dye based confocal microscopy; format: cell-based; conditions: Huh-7
How it was run: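 Huh-7 cells infected with DENV-2 at 100 TCID50, treated with fluorescent inhibitor at 20 μM; fixed at 0, 6, 12 and 24 h p.i., permeabilized, immunostained for DDX3 or NS5 (Alexa Fluor 568 secondary) and examined by confocal microscopy for colocalization with the probe.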
Target sequence in this assay (O00571 2-662 limits assumed): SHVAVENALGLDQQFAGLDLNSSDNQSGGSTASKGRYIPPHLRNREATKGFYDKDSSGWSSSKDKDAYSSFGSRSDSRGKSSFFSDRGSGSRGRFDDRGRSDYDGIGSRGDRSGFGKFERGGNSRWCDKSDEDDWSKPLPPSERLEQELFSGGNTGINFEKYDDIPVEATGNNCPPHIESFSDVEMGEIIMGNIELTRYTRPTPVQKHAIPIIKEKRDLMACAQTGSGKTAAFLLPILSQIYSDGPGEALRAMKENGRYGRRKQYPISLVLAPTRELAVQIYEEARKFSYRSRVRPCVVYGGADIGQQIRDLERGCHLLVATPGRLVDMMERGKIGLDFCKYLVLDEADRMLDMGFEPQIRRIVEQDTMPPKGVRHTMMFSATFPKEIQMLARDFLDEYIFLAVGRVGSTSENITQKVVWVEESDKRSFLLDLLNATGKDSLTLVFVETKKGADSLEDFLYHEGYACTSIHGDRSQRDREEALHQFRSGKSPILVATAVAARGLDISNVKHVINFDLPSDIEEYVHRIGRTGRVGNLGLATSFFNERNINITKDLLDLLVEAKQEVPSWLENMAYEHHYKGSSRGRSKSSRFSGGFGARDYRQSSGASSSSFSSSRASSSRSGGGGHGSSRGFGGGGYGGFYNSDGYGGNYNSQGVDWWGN

dengue virus type 2 [5] = test: Antiviral activity against Dengue virus serotype 2 New Guinea C infected at 100 TCID50 in human HuH7 cells assessed as cytoplasmic localization of NS5 followed by movement to nucleus at 20 uM measured at 6 hrs post-infection by […]; format: functional, organism-based; conditions: Huh-7
[6] = molecular target: T1, ATP-dependent RNA helicase DDX3X; test: Induction of DDX3X recruitment in human HuH7 cells infected with 100 TCID50 of Dengue virus serotype 2 New Guinea C assessed as increase in DDX3X expression in perinuclear region at 20 uM measured at 48 to 72 hrs post-infection by Alexa fluor 488 dye based confocal microscopy; format: cell-based; conditions: Huh-7
How it was run: (§1)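 DENV-2-infected Huh-7 cells (100 TCID50) treated with fluorescent inhibitor at 20 μM; immunostained for DDX3X or NS5 and examined by confocal microscopy over time up to 72 h p.i.; viable cell number and NS5-positive cell number scored.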
Target sequence in this assay (O00571 2-662 limits assumed): as above

dengue virus type 2 [7] = test: Antiviral activity against Dengue virus serotype 2 New Guinea C infected at 100 TCID50 in human HuH7 cells assessed as increase in viable cells at 20 uM measured at 48 to 72 hrs post-infection by Alexa fluor 488 dye based confocal microscopy; format: functional, organism-based; conditions: Huh-7; how it was run: as §1
dengue virus type 2 [8] = test: Antiviral activity against Dengue virus serotype 2 New Guinea C infected at 100 TCID50 in human HuH7 cells assessed as reduction of NS5 positive cells at 20 uM measured at 48 to 72 hrs post-infection by Alexa fluor 488 dye based confocal microscopy; format: functional, organism-based; conditions: Huh-7; how it was run: as §1
dengue virus type 2 [9] = test: Antiviral activity against Dengue virus serotype 2 New Guinea C infected at 100 TCID50 in human HuH7 cells assessed as reduction in number of NS3 positive cells at 0.1 to 20 uM measured up to 24 hrs by Alexa fluor 488 dye based confocal microscopy; format: functional, organism-based; conditions: Huh-7
dengue virus type 2 [10] = test: Antiviral activity against Dengue virus serotype 2 New Guinea C infected at 100 TCID50 in human HuH7 cells assessed as reduction in number of NS5 positive cells at 0.1 to 20 uM measured up to 24 hrs by Alexa fluor 488 dye based confocal microscopy; format: functional, organism-based; conditions: Huh-7
dengue virus type 2 [11] = test: Antiviral activity against Dengue virus serotype 2 New Guinea C infected at 100 TCID50 in human HuH7 cells assessed as cytopathic effect by measuring increase in viable cells at 0.1 to 20 uM measured up to 24 hrs by Alexa fluor 488 based confocal microscopy; format: functional, organism-based; conditions: Huh-7
dengue virus type 2 [12] = test: Antiviral activity against Dengue virus serotype 2 New Guinea C infected at 100 TCID50 in human HuH7 cells assessed as reduction in number of dsRNA positive cells at 0.1 to 20 uM measured up to 24 hrs by Alexa fluor 488 dye based confocal microscopy; format: functional, organism-based; conditions: Huh-7

| SMILES | IC50 [1] [nM] | IC50 (dengue virus type 2 [2]) [µM] | CC50 at 72 h [3] [µM] | selectivity ratio at 72 h (in vitro; HuH7 cells) | also measured |
| --- | --- | --- | --- | --- | --- |
| COc1cc(-n2cc(CCC(C)C)nn2)ccc1NC(=O)Nc1ccccc1C(F)(F)F | 1050 |  |  |  |  |
| CCCCc1cn(-c2cccc(S(=O)(=O)Nc3ccccc3O)c2)nn1 | 400 | 1.6 | 150 |  |  |
| CC(C)CCc1cn(-c2ccc(NC(=O)Nc3ccc(F)cc3)cc2)nn1 | 1900 |  |  |  |  |
| CC(C)CCc1cn(-c2ccc(NC(=O)Nc3cccc(F)c3)cc2)nn1 |  | 2.5 | 200 | 80 |  |
| O=C(Nc1ccc(-n2cc(CF)nn2)cc1)Nc1ccccc1C(F)(F)F | 2200 |  |  |  |  |
| CCOCc1cn(-c2ccc(NC(=O)Nc3cccc(F)c3)cc2)nn1 | 21200 | > 145 | 145 |  |  |
| CC(C)OC(=O)[C@H](C)N[P@](=O)(OC[C@H]1O[C@@H](n2ccc(=O)[nH]c2=O)[C@](C)(F)[C@@H]1O)Oc1ccccc1 [SOFOSBUVIR] |  | 3.8 | 200 | 52.6 |  |
| O=C1OC2(c3ccc(O)cc3Oc3cc(O)ccc32)c2cc(NC(=S)NCCOCc3cn(-c4cccc(S(=O)(=O)Nc5ccccc5C(F)(F)F)c4)nn3)ccc21 |  | 28.2 | 140 |  | Activity [4]: Active; Activity (dengue virus type 2 [5]): Active; Activity [6]: Active; Activity (dengue virus type 2 [7]): Active; Activity (dengue virus type 2 [8]): Active |
| CCOCc1cn(-c2cccc(S(=O)(=O)Nc3ccccc3N3CCOCC3)c2)nn1 | 60 | 5.3 | 100 | 18.9 |  |
| CCCCc1cn(-c2cccc(S(=O)(=O)Nc3ccccc3OC)c2)nn1 | 180 | 6.3 | 79 |  |  |
| CCOCc1cn(-c2cccc(S(=O)(=O)Nc3cccc(C(=O)O)c3)c2)nn1 |  | > 7 | 7 |  |  |
| CCCCc1cn(-c2cccc(S(=O)(=O)Nc3ccccc3C(F)(F)F)c2)nn1 |  | 6.1 | 18 | 3 |  |
| CCOCc1cn(-c2cccc(S(=O)(=O)Nc3ccccc3C(F)(F)F)c2)nn1 |  | 2.6 | 150 |  | Activity (dengue virus type 2 [9]): Active; Activity (dengue virus type 2 [10]): Active; Activity (dengue virus type 2 [11]): Active; Activity (dengue virus type 2 [12]): Active |
| CCCCc1cn(-c2ccc(NC(=O)Nc3ccccc3C)cc2)nn1 |  | 2.55 |  |  |  |
| CCOCc1cn(-c2cccc(S(=O)(=O)Nc3ccccc3NS(C)(=O)=O)c2)nn1 | 80 | 8.3 | 87 | 10.5 |  |
| NC(=O)c1ncn([C@@H]2O[C@H](CO)[C@@H](O)[C@H]2O)n1 [RIBAVIRIN] |  | 4 | 100 |  | selectivity ratio at 72 h (in vitro): 25 |
| CC(C)CCc1cn(-c2ccc(NC(=O)Nc3ccccc3F)cc2)nn1 |  | 0.9 | 200 | 222 |  |
| CCCCCCc1cn(-c2ccc(NC(=O)Nc3ccccc3C(F)(F)F)cc2)nn1 | 300 | 2.7 | 170 | 62.9 |  |
| CCOCc1cn(-c2cccc(S(=O)(=O)Nc3cccc(C(=O)OCC)c3)c2)nn1 | 5 | 4.3 | 100 | 23.2 |  |
| CCCCc1cn(-c2cccc(S(=O)(=O)Nc3cccc4cnccc34)c2)nn1 | 120 | 2.3 | 30 |  |  |
| COc1cc(NC(=O)Nc2ccccc2C(F)(F)F)ccc1-n1cc(CCC(C)C)nn1 | 300 |  |  |  |  |
| CC(=O)CCc1cn(-c2ccc(NC(=O)Nc3cccc(F)c3)cc2)nn1 | 2400 | 0.3 | 20 | 64.7 |  |
| CCCCc1cn(-c2ccc(NC(=O)Nc3ccccc3NS(C)(=O)=O)cc2)nn1 | 60 | 2.5 | 35 | 14 |  |
| Cc1ccccc1NC(=O)Nc1ccc(-n2cc(CCC(C)C)nn2)cc1 | 170 | 1.4 | 170 | 121 |  |
| CCCC(C)C(F)c1cn(-c2ccc(NC(=O)Nc3ccccc3C(F)(F)F)cc2)nn1 (stereo not given) | 1050 |  |  |  |  |
| CCCCc1cn(-c2ccc(NC(=O)Nc3cccc(F)c3)cc2)nn1 | 600 | 10.5 | 200 | 19 |  |
